Values after ≈ are worked out from the molar mass of the structure shown. Active and inactive are the calls of the source. The rule behind the calls is not given here.
Assays:
[1] = system: Enterococcus faecalis; experiment: Antibacterial activity against Enterococcus faecalis after 24 hrs by broth microdilution method; type: functional
How it was run: (§1)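 2-fold serial dilutions of test agent in LB broth, DMSO under 5% final. Inoculum about 5 × 10^5 CFU/mL, confirmed by LB agar plating. Incubated 24 h at 35 °C in ambient air. MIC is the lowest concentration with no visible growth. Three repeats; oxacillin, vancomycin and chloramphenicol as positive controls.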

[2] = system: Enterococcus faecalis; experiment: Antibacterial activity against Enterococcus faecalis after 48 hrs by broth microdilution method; type: functional
[3] = system: Enterococcus faecium; experiment: Antibacterial activity against vancomycin-resistant Enterococcus faecium F935 expressing VanA after 24 hrs by broth microdilution method; type: functional; conditions: F935, 24 h; how it was run: as §1
[4] = system: Enterococcus faecium; experiment: Antibacterial activity against vancomycin-resistant Enterococcus faecium F935 expressing VanA after 48 hrs by broth microdilution method; type: functional; conditions: F935, 48 h
[5] = system: Enterococcus faecalis; experiment: Antibacterial activity against vancomycin-resistant Enterococcus faecalis CKU-17 expressing VanB after 24 hrs by broth microdilution method; type: functional; conditions: CKU-17, 24 h; how it was run: as §1
[6] = system: Enterococcus faecalis; experiment: Antibacterial activity against vancomycin-resistant Enterococcus faecalis CKU-17 expressing VanB after 48 hrs by broth microdilution method; type: functional; conditions: CKU-17, 48 h
[7] = system: Escherichia coli; experiment: Antibacterial activity against Escherichia coli up to 100 ug/mL after 24 hrs by broth microdilution method; type: functional, organism-based
How it was run: (§2)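 Broth microdilution with 2-fold serial dilutions in LB broth, compounds from DMSO stocks (DMSO below 5% final), inoculum about 5 × 10^5 CFU/mL. Incubated 24 h at 35 °C in ambient air. MIC is the lowest concentration with no visible growth. Experiments repeated three times.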

[8] = system: Pseudomonas aeruginosa; experiment: Antibacterial activity against Pseudomonas aeruginosa up to 100 ug/mL after 24 hrs by broth microdilution method; type: functional, organism-based; how it was run: as §2
[9] = system: Staphylococcus aureus; experiment: Ratio of MBC to MIC for Staphylococcus aureus; type: functional
[10] = system: Enterococcus faecalis; experiment: Ratio of MBC to MIC for Enterococcus faecalis; type: functional
[11] = system: Enterococcus faecium; experiment: Ratio of MBC to MIC for vancomycin-resistant Enterococcus faecium F935 expressing VanA; type: functional
[12] = system: Enterococcus faecalis; experiment: Antibacterial activity against vancomycin-resistant Enterococcus faecalis CKU-17 expressing VanB assessed as reduction of bacterial count at >=2 times MIC within 4 hrs by time kill assay; type: functional, organism-based
How it was run: (§3)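 Time-kill in LB broth with multiples of the broth microdilution MIC (1/2 to 8× MIC). Starting inoculum about 5 × 10^5 CFU/mL, incubated at 35 °C. Samples taken at 0, 2, 4, 6 and 24 h, dilution-plated on LB agar, and counted after 24 h. Detection limit 100 CFU/mL.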

[13] = system: Enterococcus faecium; experiment: Antibacterial activity against vancomycin-resistant Enterococcus faecium F935 expressing VanA assessed as reduction of bacterial count at >=2 times MIC concentration within 4 hrs by time kill assay; type: functional, organism-based; how it was run: as §3
[14] = system: Enterococcus faecalis; experiment: Antibacterial activity against vancomycin-resistant Enterococcus faecalis CKU-17 expressing VanB assessed as reduction of bacterial count at MIC up to 6 hrs by time kill assay; type: functional, organism-based; how it was run: as §3
[15] = system: Enterococcus faecium; experiment: Antibacterial activity against vancomycin-resistant Enterococcus faecium F935 expressing VanA assessed as reduction of bacterial count at MIC up to 6 hrs by time kill assay; type: functional, organism-based; how it was run: as §3
[16] = system: HepG2; experiment: Cytotoxicity against human HepG2 cells after 48 hrs by MTT assay; type: functional; conditions: HepG2, 48 h, read-out: CD50 (the source's name)
How it was run: (§4)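 Cells seeded at 5 × 10^3 per well, grown 24 h, then given 2-fold dilutions of sample for 48 h. Medium replaced with serum-free medium, MTT added (5 mg/mL stock) for 2 h at 37 °C, formazan dissolved in DMSO, OD read at 550 nm. CD50 is the concentration giving 50% reduction in net cell increase. Quadruplicate, repeated at least twice.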

[17] = system: HeLa; experiment: Cytotoxicity against human HeLa cells after 48 hrs by MTT assay; type: functional; conditions: read-out: CD50 (the source's name); how it was run: as §4
[18] = system: OVCAR-3; experiment: Cytotoxicity against human OVCAR-3 cells after 48 hrs by MTT assay; type: functional; conditions: OVCAR-3, 48 h, read-out: CD50 (the source's name); how it was run: as §4
[19] = system: Staphylococcus aureus; experiment: Antibacterial activity against Staphylococcus aureus after 24 hrs by broth microdilution method; type: functional
How it was run: (§5)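 2-fold serial dilutions of test agent in […], DMSO under 5% final. Inoculum about 5 × 10^5 CFU/mL, confirmed by LB agar plating. Incubated 24 h at 35 °C in ambient air. MIC is the lowest concentration with no visible growth. Three repeats; oxacillin, vancomycin and chloramphenicol as positive controls.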

[20] = system: Staphylococcus aureus; experiment: Antibacterial activity against Staphylococcus aureus after 48 hrs by broth microdilution method; type: functional
[21] = system: Staphylococcus aureus; experiment: Antibacterial activity against methicillin-resistant Staphylococcus aureus 8-8S after 24 hrs by broth microdilution method; type: functional; how it was run: as §5
[22] = system: Staphylococcus aureus; experiment: Antibacterial activity against methicillin-resistant Staphylococcus aureus 8-8S after 48 hrs by broth microdilution method; type: functional
[23] = system: Staphylococcus aureus; experiment: Antibacterial activity against methicillin-resistant Staphylococcus aureus 8-8S assessed as reduction of bacterial count at MIC within 2 hrs by time kill assay; type: functional, organism-based
How it was run: (§6)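 Time-kill in Mueller-Hinton broth with multiples of the broth microdilution MIC. Starting inoculum about 5 × 10^5 CFU/mL, incubated at 35 °C. Samples taken at 0, 2, 4, 6 and 24 h, dilution-plated on LB agar, and counted after 24 h. Detection limit 100 CFU/mL; bactericidal means 3 log or greater reduction.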

[24] = system: Staphylococcus aureus; experiment: Antibacterial activity against methicillin-resistant Staphylococcus aureus 8-8S assessed as reduction of bacterial count at 0.5 MIC within 2 hrs by time kill assay; type: functional; parameters: scale not given: the % may be the effect or the level left; how it was run: as §6
[25] = system: Enterococcus faecalis; experiment: Antibacterial activity against vancomycin-resistant Enterococcus faecalis CKU-17 expressing VanB assessed as reduction of bacterial count by time kill assay; type: functional, organism-based; how it was run: as §3
[26] = system: Enterococcus faecium; experiment: Antibacterial activity against vancomycin-resistant Enterococcus faecium F935 expressing VanA assessed as reduction of bacterial count by time kill assay; type: functional, organism-based; how it was run: as §3
[27] = system: Staphylococcus aureus; experiment: Ratio of MBC to MIC for methicillin-resistant Staphylococcus aureus 8-8S; type: functional
[28] = system: Enterococcus faecalis; experiment: Ratio of MBC to MIC for vancomycin-resistant Enterococcus faecalis CKU-17 expressing VanB; type: functional

SMILES | MIC [1] [µg/mL] | MBC [2] [µg/mL] | MIC [3] [µg/mL] | MBC [4] [µg/mL] | MIC [5] [µg/mL] | MBC [6] [µg/mL] | Activity [7] | Activity [8] | Ratio [9] | Ratio [10] | Ratio [11] | CC50 [16] [µg/mL] | CC50 [17] [µg/mL] | CC50 [18] [µg/mL] | MIC [19] [µg/mL] | MBC [20] [µg/mL] | MIC [21] [µg/mL] | MBC [22] [µg/mL] | other results
CC(C)=CC[C@H](OC(=O)CC(C)C)C1=CC(=O)c2c(O)ccc(O)c2C1=O [ISOVALERYL ALKANNIN] | 3.13 (≈ 8.4 µM) | 3.13 (≈ 8.4 µM) | 3.13 (≈ 8.4 µM) | 3.13 (≈ 8.4 µM) | 3.13 (≈ 8.4 µM) | 3.13 (≈ 8.4 µM) | inactive | inactive | <=2 | <=2 | <=2 | 2.2 (≈ 5.91 µM) | 1.7 (≈ 4.56 µM) | 0.9 (≈ 2.42 µM) | 1.56 (≈ 4.19 µM) | 1.56 (≈ 4.19 µM) | 3.13 (≈ 8.4 µM) | 3.13 (≈ 8.4 µM) | Activity [12]: Active; Activity [13]: Active; Activity [14]: Active; Activity [15]: Active
CC(C)=CC[C@H](OC(=O)C=C(C)C)C1=CC(=O)c2c(O)ccc(O)c2C1=O | 3.13 (≈ 8.45 µM) | 3.13 (≈ 8.45 µM) | 3.13 (≈ 8.45 µM) | 3.13 (≈ 8.45 µM) | 3.13 (≈ 8.45 µM) | 3.13 (≈ 8.45 µM) | inactive | inactive | <=2 | <=2 | <=2 | 2.6 (≈ 7.02 µM) | 1.8 (≈ 4.86 µM) | 1.6 (≈ 4.32 µM) | 1.56 (≈ 4.21 µM) | 1.56 (≈ 4.21 µM) | 1.56 (≈ 4.21 µM) | 3.13 (≈ 8.45 µM) | –
CC(C)=CC[C@H](OC(=O)C(C)C)C1=CC(=O)c2c(O)ccc(O)c2C1=O [ISOBUTYLALKANNIN] | 3.13 (≈ 8.73 µM) | 3.13 (≈ 8.73 µM) | 3.13 (≈ 8.73 µM) | 3.13 (≈ 8.73 µM) | 3.13 (≈ 8.73 µM) | 6.25 (≈ 17.4 µM) | inactive | inactive | <=2 | <=2 | <=2 | 4 (≈ 11.2 µM) | 5.4 (≈ 15.1 µM) | 2 (≈ 5.58 µM) | 1.56 (≈ 4.35 µM) | 1.56 (≈ 4.35 µM) | 1.56 (≈ 4.35 µM) | 3.13 (≈ 8.73 µM) | –
CC(=O)O[C@@H](CC=C(C)C)C1=CC(=O)c2c(O)ccc(O)c2C1=O [ACETYLALKANNIN] | 3.13 (≈ 9.48 µM) | 3.13 (≈ 9.48 µM) | 6.25 (≈ 18.9 µM) | 6.25 (≈ 18.9 µM) | 6.25 (≈ 18.9 µM) | 6.25 (≈ 18.9 µM) | inactive | inactive | <=2 | <=2 | <=2 | 2 (≈ 6.05 µM) | 1.5 (≈ 4.54 µM) | 1.5 (≈ 4.54 µM) | 1.56 (≈ 4.72 µM) | 1.56 (≈ 4.72 µM) | 1.56 (≈ 4.72 µM) | 1.56 (≈ 4.72 µM) | Activity [23]: Active; Activity [24]: >=99.9%; Activity [25]: Dose-dependent effect; Activity [26]: Dose-dependent effect
CC1=CC(=O)c2c(O)cccc2C1=O [PLUMBAGIN] | 25 (≈ 133 µM) | 100 (≈ 531 µM) | 12.5 (≈ 66.4 µM) | 50 (≈ 266 µM) | 12.5 (≈ 66.4 µM) | 50 (≈ 266 µM) | – | – | >=4 | >=4 | >=4 | – | – | – | 3.13 (≈ 16.6 µM) | 25 (≈ 133 µM) | 3.13 (≈ 16.6 µM) | 25 (≈ 133 µM) | Ratio [27]: >=4; Ratio [28]: >=4
